Measured values taken from ChEMBL document CHEMBL1909527, “Asymmetric synthesis and biological evaluation of N-cyclohexyl-4-[1-(2,4-dichlorophenyl)-1-(p-tolyl)methyl]piperazine-1-carboxamide as hCB1 receptor antagonists” (Eur J Med Chem, 2011).
Calls of active or inactive are those of the source. The calls are words filed in the database; no cut-off is given here.

Tests used:
[1] = Oral bioavailability in Sprague-Dawley rat at 10 mg/kg by LC/MS/MS analysis; assay type: ADME, organism-based; settings: in vivo
Summary of the method: (§1)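 Sprague-Dawley rats dosed orally at 10 mg/kg; blood drawn at various time points into lithium heparin tubes, centrifuged, plasma stored at −20 °C until analysis. Values are mean ± SEM of at least three experiments.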

[2] = Ratio of drug level in brain to plasma in Sprague-Dawley rat at 10 mg/kg, po measured 9 hrs post dose by LC/MS/MS analysis; assay type: ADME, organism-based; design: dose 10 mg/kg, route oral; settings: read-out: BPR
Summary of the method: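 Rats given 10 mg/kg orally and sacrificed at 3, 5 and 9 h post-dose; whole brain and blood collected and stored at −20 °C; brain/plasma ratio reported at 9 h. Mean ± SEM, at least three experiments.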

[3] = AUC (0 to infinity) in Sprague-Dawley rat at 10 mg/kg, po by LC/MS/MS analysis; assay type: ADME, organism-based; design: time infinity, dose 10 mg/kg, route oral; settings: plasma; summary of the method: as §1
Mus musculus [4] = test: Antiobesity activity in diet-induced obese C57BL/6J mouse assessed as reduction in food intake at 10 mg/kg, po qd for 35 days; assay type: functional, organism-based; design: dose 10 mg/kg
Summary of the method: (§2)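 DIO mice aged 20–24 weeks, kept on high-fat diet throughout, group-housed at 25 °C on a 12 h/12 h light-dark cycle, conditioned to water gavage for 5 days. Dosed orally once daily for 35 days with vehicle (0.1% Tween 80) or compound at 10 mg/kg, 1 h before dark cycle; n = 9–10/group. Food intake and body weight measured weekly; visceral fat mass at study end.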

[5] = Half life in Sprague-Dawley rat at 10 mg/kg, po by LC/MS/MS analysis; assay type: ADME, organism-based; design: dose 10 mg/kg, route oral; settings: in vivo; summary of the method: as §1
[6] = Tmax in Sprague-Dawley rat at 10 mg/kg, po by LC/MS/MS analysis; assay type: ADME, organism-based; design: dose 10 mg/kg, route oral; settings: in vivo; summary of the method: as §1
Mus musculus [7] = test: Antiobesity activity in diet-induced obese C57BL/6J mouse assessed as reduction of body weight at 10 mg/kg, po qd for 35 days; assay type: functional, organism-based; design: dose 10 mg/kg; summary of the method: as §2
Cannabinoid receptor 2 = Cannabinoid receptor 2 (Homo sapiens, UniProt P34972); test: Displacement of [3H]-CP-55940 from human CB2 receptor expressed in CHO cells pretreated for 10 mins measured after 3 hrs by scintillation counting; assay type: cell-based
Summary of the method: (§3)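 Whole-cell binding in CHO cells stably expressing hCB1 or hCB2, serum-starved in serum-free F12 for 3 h, pretreated with varying compound concentrations 10 min, then [3H]-CP-55940 added; 3 h at 37 °C. Cells washed 5× with warm PBS, lysed in PBS/1% SDS, bound radioactivity counted. Triplicate; Ki from nonlinear-regression IC50 via Cheng-Prusoff; mean ± SEM, n = 3 independent experiments.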

Cannabinoid receptor 1 [8] = molecular target: T1, Cannabinoid receptor 1 (Homo sapiens, UniProt P21554); test: Antagonist activity at human CB1 receptor expressed in CHO cells coexpressing Galpha15/16 assessed as inhibition of CP55940-induced Ca2+ release after 10 mins by micro plate reader assay; assay type: functional, cell-based
Summary of the method: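 CHO-hCB1 cells co-expressing Gα15/16 loaded with fluo-4 AM in HBSS (with […] sulfinpyrazone, pH 7.4) at 37 °C for 50 min, washed, then given test compound at various concentrations (DMSO final 1%) for 10 min at room temperature before CP55940 addition; intracellular calcium read at ex 485/em 525 nm. Triplicate; IC50 from dose-response curves, mean ± SEM, n = 3.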

Mus musculus [9] = test: Antiobesity activity in diet-induced obese C57BL/6J mouse assessed as reduction in visceral fat mass at 10 mg/kg, po qd for 35 days; assay type: functional, organism-based; design: dose 10 mg/kg; summary of the method: as §2
Cannabinoid receptor 1 [10] = molecular target: T1, Cannabinoid receptor 1; test: Displacement of [3H]-CP-55940 from human CB1 receptor expressed in CHO cells pretreated for 10 mins measured after 3 hrs by scintillation counting; assay type: cell-based; summary of the method: as §3
[11] = Cmax in Sprague-Dawley rat at 10 mg/kg, po by LC/MS/MS analysis; assay type: ADME, organism-based; design: dose 10 mg/kg, route oral; settings: in vivo; summary of the method: as §1

T1 sequence (P21554 whole entry): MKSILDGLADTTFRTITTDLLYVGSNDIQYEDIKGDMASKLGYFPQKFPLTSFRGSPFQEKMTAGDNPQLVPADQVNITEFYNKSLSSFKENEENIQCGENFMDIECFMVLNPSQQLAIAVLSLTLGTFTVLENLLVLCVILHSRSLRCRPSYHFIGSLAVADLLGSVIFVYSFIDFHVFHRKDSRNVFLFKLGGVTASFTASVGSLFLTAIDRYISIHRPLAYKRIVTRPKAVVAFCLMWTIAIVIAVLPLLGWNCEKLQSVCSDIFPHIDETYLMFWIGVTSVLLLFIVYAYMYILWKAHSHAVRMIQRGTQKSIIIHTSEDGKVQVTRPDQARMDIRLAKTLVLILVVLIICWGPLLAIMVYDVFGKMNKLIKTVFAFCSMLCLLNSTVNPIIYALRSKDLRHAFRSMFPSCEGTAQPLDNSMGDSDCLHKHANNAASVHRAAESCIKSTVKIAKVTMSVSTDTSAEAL
Chain of Cannabinoid receptor 2 (P34972 whole entry): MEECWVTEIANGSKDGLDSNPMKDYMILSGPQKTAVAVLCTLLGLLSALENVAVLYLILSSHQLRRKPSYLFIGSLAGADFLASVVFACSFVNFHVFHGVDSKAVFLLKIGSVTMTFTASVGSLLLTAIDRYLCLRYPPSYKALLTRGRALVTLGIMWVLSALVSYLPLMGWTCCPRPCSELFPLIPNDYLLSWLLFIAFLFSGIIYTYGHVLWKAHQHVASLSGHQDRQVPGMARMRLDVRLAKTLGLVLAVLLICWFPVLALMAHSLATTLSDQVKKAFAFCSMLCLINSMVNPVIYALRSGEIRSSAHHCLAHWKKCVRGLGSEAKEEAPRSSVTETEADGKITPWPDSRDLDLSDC

Row | bioavailability [1] | Kp at 9 h [2] | AUC(0-inf) [3] | half-life [5] | Tmax [6] | Ki (Cannabinoid receptor 2) | IC50 (Cannabinoid receptor 1 [8]) | Ki (Cannabinoid receptor 1 [10]) | Cmax [11] | SMILES | Activity (Mus musculus [4]) | Activity (Mus musculus [7]) | Activity (Mus musculus [9])
1 | 15% | 0.88 | 655 ng·h/mL | 3.8 h | 1.2 h | 227 nM | 0.9 nM | 0.2 nM | 116 ng/mL | Cc1ccc([C@H](c2ccc(Cl)cc2Cl)N2CCN(C(=O)NC3CCCCC3)CC2)cc1 | inactive | Active | Active
2 | 6% | 1.42 | 695 ng·h/mL | 3.4 h | 1.3 h | 242 nM | 21.5 nM | 1.1 nM | 128 ng/mL | Cc1ccc([C@@H](c2ccc(Cl)cc2Cl)N2CCN(C(=O)NC3CCCCC3)CC2)cc1 | inactive | inactive | 
3 | 8% | 0.91 | 883 ng·h/mL | 2.3 h | 2.4 h |  |  |  | 180 ng/mL | Cc1ccc(C(c2ccc(Cl)cc2Cl)N2CCN(C(=O)NC3CCCCC3)CC2)cc1 (racemic) |  |  | 
